Columns and labels:
SK-MES-1 = assay: Cytotoxicity against human SKMES1 cells after 96 hrs by MTT assay; format: functional; conditions: SK-MES-1, 96 h
How it was run: (§1)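 Cells were seeded at 1×10^5 cells/mL: leukaemia/lymphoma lines in RPMI-1640, solid tumour and fibroblast lines in specific media, all with 10% FCS. Serial compound dilutions were applied for 96 h at 37 °C, 5% CO2, under conditions allowing controls at least three rounds of multiplication. Viability was read by MTT. CC50 by linear regression. Mean of three determinations.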

[1] = Inhibition of HCV1b BK 6xHis-tagged recombinant NS5B Cdelta 21 RNA dependent RNA polymerase expressed in Escherichia coli (DE3) using GTP as substrate preincubated for 30 mins before substrate addition measured after 120 mins by fluorescence assay; design: species or system Hepatitis C virus (isolate BK)
How it was run: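 His-tagged NS5B (BVDV C-terminal Δ24; HCV1b Δ21) from E. coli Rosetta 2(DE3)pLysS, Ni-NTA purified, 500–600 ng per 20 μL. The template was poly(rC) 10 μg/mL and the primer oligo(rG)12 0.1 μg/mL, with GTP 80 μM. Buffer: 20 mM Tris pH 7.0, 0.5 mM MnCl2 or 5 mM MgCl2, 5% DMSO. Enzyme/drug 30 min at RT, then GTP added; 120 min at 37 °C (BVDV) or 25 °C (HCV). Read-out was dsRNA dye fluorescence (ex 480/em 520). IC50 from dose–response fits.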

[2] = Cytotoxicity against human GS4.1 cells; format: cell-based
How it was run: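 Huh-7 cells carrying HCV genotype 1b subgenomic replicon, grown in D-MEM/10% FBS with 0.5 mg/mL G418. Seeded at 7.5×10^3 cells/well with two-fold serial dilutions (top 75 μM), incubated 72 h at 37 °C. Viability by MTS-type Cell Titer 96 Aqueous One reagent; CC50 from % cytotoxicity versus concentration curves.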

[3] = Selectivity index, ratio of EC50 for Bovine viral diarrhea virus 1-NADL to CC50 for MDBK cells
How it was run: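 CC50 was measured in mock-infected MDBK cells seeded at 6×10^5 cells/mL in MEM-E with 10% horse serum and treated with serial compound dilutions for 48–96 h; viability by MTT. EC50 came from BVDV NADL CPE protection in MDBK cells at m.o.i. 0.01, 3–4 days, MTT. Both were obtained by linear regression.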

[4] = Selectivity index, […] for human GS4.1 cells
How it was run: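 Both values come from GS4.1 replicon cells treated 72 h with two-fold serial dilutions (top 75 μM). EC50 was from NS4A ELISA with a four-parameter sigmoidal fit. CC50 was from a tetrazolium-based Aqueous One cell proliferation readout.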

Hepatitis C virus = assay: Antiviral activity against HCV1b infected in human GS4.1 cells assessed as inhibition of virus-induced cytopathogenicity by measuring viral NS4A protein level after 72 hrs by ELISA; format: functional, organism-based, Hepacivirus hominis; conditions: genotype 1b
How it was run: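 GS4.1 cells are Huh-7 cells carrying a genotype 1b subgenomic replicon, kept in 0.5 mg/mL G418. They were seeded at 7.5×10^3 cells/well with two-fold serial dilutions of compound (top 75 μM) and incubated 72 h at 37 °C. Huh-7 cells without the replicon served as negative control. NS4A was measured by cell ELISA with anti-NS4A mAb A-236, peroxidase and o-phenylenediamine, A492. EC50 came from four-parameter sigmoidal fit.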

[5] = Cytotoxicity against MDBK cells after 48 to 96 hrs by MTT assay; format: cell-based, Bos taurus; conditions: cattle
How it was run: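 MDBK seeded at 6×10^5 and BHK at 1×10^6 cells/mL in MEM-Earle's with L-glutamine, 1 mM pyruvate, kanamycin, plus 10% horse serum (MDBK) or 10% FBS (BHK). Cells were grown at 37 °C, 5% CO2 with serial compound dilutions (DMSO stocks diluted in medium). Viability by MTT after 48–96 h. CC50 was taken by linear regression versus untreated controls; three independent determinations.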

[6] = Cytotoxicity against human CRL7065 cells after 96 hrs by MTT assay; format: cell-based, CRL-7065
How it was run: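 Foreskin fibroblasts seeded at 1×10^5 cells/mL in specific medium with 10% FCS and antibiotics; serial compound dilutions, 37 °C, 5% CO2, 96 h, under conditions allowing untreated controls at least three rounds of multiplication. MTT read-out; concentration reducing proliferation by 50% by linear regression versus untreated controls; three independent determinations.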

Reovirus sp. = assay: Antiviral activity against Reovirus type-1 3651 infected in hamster BHK21 cells assessed as inhibition of virus-induced cytopathogenicity after 3 to 4 days by MTT assay; format: functional, organism-based; conditions: Reovirus sp., 3651, BHK-21
How it was run: (§2)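 Host cells were seeded in 96-well plates at 3×10^4 cells/well (MDBK) or 5×10^4 cells/well (BHK-21) and grown to confluent monolayers overnight. They were infected at m.o.i. 0.01 in maintenance MEM with 0.5% inactivated FBS. Serial compound dilutions were added after 1 h. Viability was read by MTT after 3–4 days at 37 °C. EC50 was taken by linear regression against untreated controls. Mean of three determinations.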

WIL2-NS = assay: Cytotoxicity against human WIL2-NS cells after 96 hrs by MTT assay; format: functional; how it was run: as §1
[7] = Cytotoxicity against human MRC5 cells after 96 hrs by MTT assay; format: cell-based; how it was run: as §1
[8] = Cytotoxicity against human MT4 cells after 96 hrs by MTT assay; format: cell-based
How it was run: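 Exponentially growing MT-4 cells seeded at 1×10^5 cells/mL in RPMI-1640 with 10% FBS, penicillin and streptomycin. Incubated with serial compound dilutions at 37 °C, 5% CO2 for 96 h; viability by MTT. CC50 by linear regression relative to untreated controls; mean of three independent determinations.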

[9] = Inhibition of Bovine viral diarrhea virus 1-NADL recombinant NS5B Cdelta 21 RNA dependent RNA polymerase expressed in Escherichia coli (DE3) using GTP as substrate preincubated for 30 mins before substrate addition measured after 120 mins by fluorescence assay
SK-MEL-28 = assay: Cytotoxicity against human SK-MEL-28 cells after 96 hrs by MTT assay; format: functional; conditions: SK-MEL-28, 96 h; how it was run: as §1
[10] = Antiviral activity against Vaccinia virus Lister Elstree infected in african green monkey Vero 76 cells assessed as reduction of virus-induced plaque formation after 3 days using crystal violet staining; format: functional, cell-based; conditions: 72 h
Yellow fever virus = assay: Antiviral activity against Yellow fever virus 17D Stamaril Pasteur J07B01 infected in hamster BHK21 cells assessed as inhibition of virus-induced cytopathogenicity after 3 to 4 days by MTT assay; format: functional, cell-based; conditions: Stamaril Pasteur J07B01, BHK-21; how it was run: as §2
MCF7 = assay: Cytotoxicity against human MCF7 cells after 96 hrs by MTT assay; format: functional; conditions: MCF7, 96 h; how it was run: as §1
[11] = Cytotoxicity against african green monkey Vero 76 cells after 48 to 96 hrs by crystal violet staining; format: cell-based; conditions: chlorocebus sabaeus
How it was run: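 Vero-76 cells were seeded at 4×10^5 cells/mL in D-MEM with L-glutamine, kanamycin and 10% FBS, then exposed to serial compound dilutions at 37 °C, 5% CO2 for 48–96 h. Viability was read by crystal violet staining. 50% cytotoxic concentration by linear regression relative to untreated controls; mean of three independent determinations.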

CCRF-CEM = assay: Cytotoxicity against human CCRF-CEM cells after 96 hrs by MTT assay; format: functional; how it was run: as §1

Compound: O=[N+]([O-])c1ccc(-c2nc3cc4cccnc4c(Cl)c3[nH]2)cc1
- CC50 (SK-MES-1): > 100 µM
- IC50 [1]: 8 µM
- CC50 [2]: 12 µM
- Selectivity Index [3]: >100
- Selectivity Index [4]: 4
- EC50 (Hepatitis C virus): 3.1 µM
- CC50 [5]: > 100 µM
- CC50 at 96 h [6]: > 100 µM
- EC50 (Reovirus sp.): > 100 µM
- CC50 (WIL2-NS): > 100 µM
- CC50 at 96 h [7]: > 100 µM
- CC50 at 96 h [8]: > 100 µM
- IC50 [9]: 0.06 µM
- CC50 (SK-MEL-28): > 100 µM
- EC50 [10]: > 100 µM
- EC50 (Yellow fever virus): > 100 µM
- CC50 (MCF7): > 100 µM
- CC50 [11]: > 100 µM
- CC50 (CCRF-CEM): 49 µM
